Measurements from different studies.
Target: Serine/threonine-protein kinase 10 (STK10, Homo sapiens, UniProt O94804)

CNC(=O)c1cc2c(Oc3ccc(NC(=O)C4(C(=O)Nc5ccc(F)cc5)CC4)cc3)ccnc2cc1OC — inhibition (enzyme activity, inhibitor, radiometric; 1 µM): 75%
C[C@@H](c1cccc(C#N)c1)n1cc(Cl)cc(C(N)=O)c1=N — remaining binding (cell-free assay, competition with immobilised ligand; 1 µM): 86%
Cc1cc(NC(=O)c2cccc3cc(-c4cccc5[nH]nc(N)c45)ccc23)ccc1F — activity vs control (enzyme activity, inhibitor; 0.1 µM): 97%
CC(C)c1ccc(NC(=O)c2cccs2)c(-c2nc3ccccc3[nH]c2=O)c1 — activity vs control (enzyme activity, inhibitor; 1 µM): 103%
CCN1CCN(Cc2ccc(NC(=O)c3ccc(C)c(/C=C/c4cnc5[nH]ccc5c4OC)c3)cc2C(F)(F)F)CC1 — inhibition (target engagement in cells, inhibitor, chemoproteomics; A-375; 50 nM): -39.1%
FC(F)(F)c1ccc2c(c1)nc(-c1cccnc1)n2C1CC1 — remaining binding (cell-free assay, competition with immobilised ligand; 1 µM): 100%
CCN(CC)CCNC(=O)c1c(C)[nH]c(/C=C2\C(=O)Nc3ccc(F)cc32)c1C — inhibition (enzyme activity, inhibitor; 10 µM): 83%
COc1cc2nccc(Oc3ccc(NC(=O)Nc4ccc(F)cc4F)c(F)c3)c2cc1OC — ΔTm (thermal stability, DSF; 10 µM): > 10 °C
COc1cc2c(N3CCN(C(=O)Nc4ccc(OC(C)C)cc4)CC3)ncnc2cc1OCCCN1CCCCC1 — remaining signal (cell-free assay; 0.5 µM): 95%
Cn1nc(C(F)(F)F)cc1-c1cnc(N2CCc3cc(S(=O)(=O)Nc4c(F)cc(Cl)cc4F)cc(N4CCCC4=O)c32)nc1 — remaining binding (cell-free assay, competition with immobilised ligand; 1 µM): 94%
Cc1sc(C(=O)NC2COC2)cc1-n1cc(NC(=O)Nc2c(F)cccc2Cl)cn1 — remaining activity (enzyme activity, inhibitor; 10 µM): 96.4%
CC(C)(O)[C@H]1CC[C@H](Nc2ccc3ncc(-c4cccc(C(F)(F)F)c4)n3n2)CC1 — remaining activity (enzyme activity, inhibitor; 1 µM): 63.8%
Cc1c[nH]c2nccc(Oc3c(F)cc(Nc4cc(Cl)nc(N)n4)cc3F)c12 — remaining binding (cell-free assay, competition with immobilised ligand; 0.1 µM): 100%
CCCS(=O)(=O)Nc1ccc(F)c(C(=O)c2c[nH]c3ncc(-c4ccc(Cl)cc4)cc23)c1F — inhibition (enzyme activity, inhibitor; 1 µM): < 10%
O=S(=O)(NC1CCC(c2cc(F)ccc2F)(S(=O)(=O)c2ccc(Cl)cc2)CC1)C(F)(F)F (centres unmarked) — remaining binding (cell-free assay, competition with immobilised ligand; 1 µM): 100%
CNC(=O)c1cc(Oc2ccc(NC(=O)Nc3ccc(Cl)c(C(F)(F)F)c3)cc2)ccn1 — inhibition (enzyme activity, inhibitor; 0.3 µM): 43%
Cc1ccc(C(=O)Nc2ccc(CN3CCN(C)CC3)c(C(F)(F)F)c2)cc1C#Cc1cnc2cccnn12 — remaining activity (enzyme activity, inhibitor; 23.5 nM): 0.05%
N#CCCc1ccc2c(c1)-c1[nH]c3ccc([N+](=O)[O-])cc3c1CC(=O)N2 — remaining signal (cell-free assay; 0.5 µM): 74.1%
CCOCCn1cc(C(=O)Nc2ccc(-n3nc(-c4cccnc4)cc3C(F)(F)F)cn2)ccc1=O — remaining binding (cell-free assay, competition with immobilised ligand; 1 µM): 100%
O=C1NC(=O)c2cc(Nc3ccc(F)cc3)c(Nc3ccc(F)cc3)cc21 — remaining signal (cell-free assay; 0.5 µM): 79.2%
Cc1noc([C@H]2C[C@@H](c3ccc(C(F)(F)F)cc3)CN(C(=O)N3CCS(=O)(=O)C3)C2)n1 — remaining binding (cell-free assay, competition with immobilised ligand; 1 µM): 100%
CCN1CCN(Cc2ccc(NC(=O)c3ccc(C)c(Oc4ccnc5[nH]ccc45)c3)cc2C(F)(F)F)CC1 — inhibition (target engagement in cells, inhibitor, chemoproteomics; A-375; 0.5 µM): -177%
Nc1nc(Nc2ccc(S(N)(=O)=O)cc2)nn1C(=O)c1c(F)cccc1F — remaining signal (cell-free assay; 0.5 µM): 17%
